ChEMBL document CHEMBL4002631, “Synthesis, antimycobacterial and cytotoxic activity of α,β-unsaturated amides and 2,4-disubstituted oxazoline derivatives” (Bioorg Med Chem Lett, 2017)
≈ marks a conversion by molar mass, not a printed value.

test system: Mycobacterium tuberculosis; test: Antimycobacterial activity against isoniazid/rifampicin/ethambutol-resistant Mycobacterium tuberculosis clinical isolate after 4 days by Alamar blue assay; assay type: functional; details: 96 h
Method in brief: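 Microplate Alamar blue assay against M. tuberculosis H37Rv (sensitive to isoniazid, rifampicin and ethambutol) and a clinical isolate resistant to all three drugs. Compounds were tested at 256, 128, 64, 32, 16, 8, 4, 2 and 1 µg/mL. Isoniazid, rifampicin, ethambutol and ofloxacin controls were run under the same conditions. MIC is given in µg/mL and converted to µM.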

Question: Which MIC does the source give for `C(=C\c1ccccc1)/C1=N[C@@H](Cc2ccccc2)CO1` here?
Answer: Its MIC is 30.4 µM (≈ 8.01 µg/mL).

Question: For `C(=C\c1cccs1)/C1=N[C@@H](Cc2ccccc2)CO1`, which MIC is on record?
Answer: The MIC was 7.4 µM (≈ 1.99 µg/mL).

Question: `O=C(/C=C/c1ccc(OCc2ccccc2)cc1)N[C@H](CO)Cc1ccccc1` was tested. Which MIC did it give?
Answer: Its MIC is 41.2 µM (≈ 16 µg/mL).

Question: For `COc1ccc(/C=C/C2=N[C@@H](Cc3ccccc3)CO2)cc1`, which MIC is on record?
Answer: The MIC was 6.8 µM (≈ 1.99 µg/mL).

Question: With `COc1ccc(/C=C/C(=O)N[C@H](CO)Cc2ccccc2)cc1` as the compound, how does the MIC read?
Answer: Its MIC is 51.3 µM (≈ 16 µg/mL).

Question: With `O=C(/C=C/c1cccs1)N[C@H](CO)Cc1ccccc1` as the compound, how does the MIC read?
Answer: The MIC was 55.6 µM (≈ 16 µg/mL).

Question: With `O=C(/C=C/c1ccccc1)N[C@H](CO)Cc1ccccc1` as the compound, how does the MIC read?
Answer: Its MIC is 56.8 µM (≈ 16 µg/mL).

Question: `Fc1ccc(/C=C/C2=N[C@@H](Cc3ccccc3)CO2)cc1` was tested. Which MIC did it give?
Answer: The MIC was 56.9 µM (≈ 16 µg/mL).

Question: How did the MIC turn out when `Clc1ccc(/C=C/C2=N[C@@H](Cc3ccccc3)CO2)cc1` was run?
Answer: Its MIC is 26.9 µM (≈ 8.01 µg/mL).

Question: `C(=C\c1ccc(OCc2ccccc2)cc1)/C1=N[C@@H](Cc2ccccc2)CO1` was tested. Which MIC did it give?
Answer: The MIC was 21.6 µM (≈ 7.98 µg/mL).

Question: For `O=C(/C=C/c1ccc(Cl)cc1)N[C@H](CO)Cc1ccccc1`, which MIC is on record?
Answer: Its MIC is 50.6 µM (≈ 16 µg/mL).

Question: `O=C(/C=C/c1ccc(F)cc1)N[C@H](CO)Cc1ccccc1` was tested. Which MIC did it give?
Answer: The MIC was 53.4 µM (≈ 16 µg/mL).

Question: `CC[C@@H](CO)NCCN[C@@H](CC)CO` [ETHAMBUTOL] was tested. Which MIC did it give?
Answer: Its MIC is > 1250 µM.

Question: For `NNC(=O)c1ccncc1` [ISONIAZID], which MIC is on record?
Answer: The MIC was 58.3 µM (≈ 8 µg/mL).

Question: Which MIC does the source give for `CC1COc2c(N3CCN(C)CC3)c(F)cc3c(=O)c(C(=O)O)cn1c23` (stereo unspecified) [OFLOXACIN] here?
Answer: Its MIC is 5.5 µM (≈ 1.99 µg/mL).

Question: With `CO[C@H]1/C=C/O[C@@]2(C)Oc3c(C)c(O)c4c(O)c(c(/C=N/N5CCN(C)CC5)c(O)c4c3C2=O)NC(=O)/C(C)=C\C=C\[C@H](C)[C@H](O)[C@@H](C)[C@@H](O)[C@@H](C)[C@H](OC(C)=O)[C@@H]1C` [RIFAMPIN] as the compound, how does the MIC read?
Answer: The MIC was 19.4 µM (≈ 16 µg/mL).
